According to ChEMBL document CHEMBL1649475, “In vivo pharmacodynamic profile of tigecycline against phenotypically diverse Escherichia coli and Klebsiella pneumoniae isolates” (Antimicrob Agents Chemother, 2009):
Values after ≈ are worked out from the molar mass of the structure shown.

Assays:
Escherichia coli [1] = assay: Antibacterial activity against Escherichia coli isolate 120 infected in ICR mouse assessed as change in bacterial load at 6.25 to 50 mg/kg, sc; assay type: functional; details: dose mg/kg 6.25-50; route subcutaneous
Summary of the method: (§1)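 Female CD-1/ICR mice (~25 g) were made neutropenic with intraperitoneal cyclophosphamide, 150 mg/kg 4 days and 100 mg/kg 1 day before inoculation. Isolates were grown on blood agar at 35°C for 18–24 h, and 0.1 ml of 10^7 CFU/ml was injected intramuscularly per thigh. At 2 h, tigecycline in saline was given sc as single or multiple doses of 3.125–50 mg/kg. Thighs were homogenized at 24 h and plated. Read-out was mean change in log10 CFU/ml versus 0-h controls, three mice per group.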

[2] = Ratio of fAUC to MIC in Escherichia coli isolate 120-infected ICR mouse at 50% maximal effective concentration; assay type: functional
Summary of the method: (§2)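 EI50, EI80 and the static exposure were read from fitted curves. Free AUC came from earlier mouse PK using concentration-dependent protein binding set at Cmax. MICs were run in triplicate by CLSI broth microdilution in Mueller-Hinton broth prepared <12 h before testing, or by Etest.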

[3] = Ratio of fAUC to MIC in extended-spectrum beta-lactamase producing Klebsiella pneumoniae isolate 255-infected ICR mouse at 50% maximal effective concentration; assay type: functional
Summary of the method: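 Female CD-1/ICR mice (~25 g) were made neutropenic with cyclophosphamide IP (150 mg/kg day −4, 100 mg/kg day −1). Each thigh received 0.1 ml IM of 10^7 CFU/ml inoculum. Tigecycline in saline was given SC 2 h later, single or multiple doses, 6.25–300 mg/kg/day. Three mice per group.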

Escherichia coli [4] = assay: Antibacterial activity against extended-spectrum beta-lactamase producing Escherichia coli isolate 321 infected in ICR mouse assessed as change in bacterial load at 6.25 to 50 mg/kg, sc; assay type: functional; details: dose mg/kg 6.25-50; route subcutaneous; summary of the method: as §1
[5] = Ratio of fAUC to MIC in carbapenemase producing Klebsiella pneumoniae isolate 321-infected ICR mouse at 50% maximal effective concentration; assay type: functional; summary of the method: as §2
[6] = Ratio of fAUC to MIC in extended-spectrum beta-lactamase producing Klebsiella pneumoniae isolate 266 at bacteriostatic concentration; assay type: functional; summary of the method: as §2
[7] = Ratio of fAUC to MIC in Klebsiella pneumoniae isolate 134-infected ICR mouse at bacteriostatic concentration; assay type: functional; summary of the method: as §2
Klebsiella pneumoniae [8] = assay: Antibacterial activity against carbapenemase producing Klebsiella pneumoniae isolate 321 infected in ICR mouse assessed as change in bacterial load at 6.25 to 50 mg/kg, sc; assay type: functional; details: dose mg/kg 6.25-50; route subcutaneous; summary of the method: as §1
Klebsiella pneumoniae [9] = assay: Antibacterial activity against extended-spectrum beta-lactamase producing Klebsiella pneumoniae isolate 255 infected in ICR mouse assessed as change in bacterial load at 6.25 to 50 mg/kg, sc; assay type: functional; details: dose mg/kg 6.25-50; route subcutaneous; summary of the method: as §1
[10] = Ratio of fAUC to MIC in extended-spectrum beta-lactamase producing Escherichia coli isolate 315-infected ICR mouse at 50% maximal effective concentration; assay type: functional; summary of the method: as §2
Klebsiella pneumoniae [11] = assay: Antibacterial activity against extended-spectrum beta-lactamase producing Klebsiella pneumoniae isolate 266 by broth microdilution method; assay type: functional
Summary of the method: (§3)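 Tigecycline MICs by broth microdilution per CLSI guidelines, run in triplicate. Mueller-Hinton broth was prepared fresh less than 12 h before testing.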

Escherichia coli [12] = assay: Antibacterial activity against Escherichia coli isolate 54 by broth microdilution method; assay type: functional; summary of the method: as §3
Klebsiella pneumoniae [13] = assay: Antibacterial activity against Klebsiella pneumoniae isolate 135 infected in ICR mouse assessed as change in bacterial load at 6.25 to 50 mg/kg, sc; assay type: functional; details: dose mg/kg 6.25-50; route subcutaneous; summary of the method: as §1
Escherichia coli [14] = assay: Antibacterial activity against extended-spectrum beta-lactamase producing Escherichia coli isolate 321 by broth microdilution method; assay type: functional; summary of the method: as §3
[15] = Ratio of fAUC to MIC in extended-spectrum beta-lactamase producing Klebsiella pneumoniae isolate 320-infected ICR mouse at bacteriostatic concentration; assay type: functional; summary of the method: as §2
[16] = Ratio of fAUC to MIC in extended-spectrum beta-lactamase producing Klebsiella pneumoniae isolate 255-infected ICR mouse at bacteriostatic concentration; assay type: functional; summary of the method: as §2
[17] = Ratio of fAUC to MIC in extended-spectrum beta-lactamase producing Escherichia coli isolate 322-infected ICR mouse at 50% maximal effective concentration; assay type: functional; summary of the method: as §2
[18] = Ratio of fAUC to MIC in extended-spectrum beta-lactamase producing Klebsiella pneumoniae isolate 255-infected ICR mouse at 80% maximal effective concentration; assay type: functional; summary of the method: as §2
Klebsiella pneumoniae [19] = assay: Antibacterial activity against Klebsiella pneumoniae isolate 134 by broth microdilution method; assay type: functional; summary of the method: as §3
[20] = Ratio of fAUC to MIC in Klebsiella pneumoniae isolate 134-infected ICR mouse at 50% maximal effective concentration; assay type: functional; summary of the method: as §2
[21] = Ratio of fAUC to MIC in extended-spectrum beta-lactamase producing Klebsiella pneumoniae isolate 266-infected ICR mouse at 50% maximal effective concentration; assay type: functional; summary of the method: as §2
Klebsiella pneumoniae [22] = assay: Antibacterial activity against extended-spectrum beta-lactamase producing Klebsiella pneumoniae isolate 266 infected in ICR mouse assessed as change in bacterial load at 6.25 to 50 mg/kg, sc; assay type: functional; details: dose mg/kg 6.25-50; route subcutaneous; summary of the method: as §1
[23] = Ratio of fAUC to MIC in Escherichia coli isolate 120-infected ICR mouse at bacteriostatic concentration; assay type: functional; summary of the method: as §2
[24] = Ratio of fAUC to MIC in extended-spectrum beta-lactamase producing Escherichia coli isolate 322-infected ICR mouse at bacteriostatic concentration; assay type: functional; summary of the method: as §2
Escherichia coli [25] = assay: Antibacterial activity against extended-spectrum beta-lactamase producing Escherichia coli isolate 315 infected in ICR mouse assessed as change in bacterial load at 6.25 to 50 mg/kg, sc; assay type: functional; details: dose mg/kg 6.25-50; route subcutaneous; summary of the method: as §1
[26] = Ratio of fAUC to MIC in Escherichia coli isolate 120-infected ICR mouse at 80% maximal effective concentration; assay type: functional; summary of the method: as §2
[27] = Cmax in ICR mouse at 6.25 mg/kg, sc; details: in vivo
[28] = Ratio of fAUC to MIC in extended-spectrum beta-lactamase producing Klebsiella pneumoniae isolate 320-infected ICR mouse at 50% maximal effective concentration; assay type: functional; summary of the method: as §2
[29] = Ratio of fAUC to MIC in extended-spectrum beta-lactamase producing Klebsiella pneumoniae isolate 266-infected ICR mouse at 80% maximal effective concentration; assay type: functional; summary of the method: as §2

SMILES: CN(C)c1cc(NC(=O)CNC(C)(C)C)c(O)c2c1C[C@H]1C[C@H]3[C@H](N(C)C)C(O)=C(C(N)=O)C(=O)[C@@]3(O)C(O)=C1C2=O [TIGECYCLINE]
- log10CFU/ml (Escherichia coli [1]): -2.3
- fAUC/MIC [2]: 3.7
- fAUC/MIC [3]: 2.64
- log10CFU/ml (Escherichia coli [4]): -2.54
- fAUC/MIC [5]: 4.53
- fAUC/MIC [6]: 5.13
- fAUC/MIC [7]: 6.53
- log10CFU/ml (Klebsiella pneumoniae [8]): -1.46
- log10CFU/ml (Klebsiella pneumoniae [9]): -3.15
- fAUC/MIC [10]: 3.71
- MIC (Klebsiella pneumoniae [11]): 0.5 µg/mL (≈ 0.854 µM)
- MIC (Escherichia coli [12]): 0.25 µg/mL (≈ 0.427 µM)
- log10CFU/ml (Klebsiella pneumoniae [13]): -1.51
- MIC (Escherichia coli [14]): 0.25 µg/mL (≈ 0.427 µM)
- fAUC/MIC [15]: 3.09
- fAUC/MIC [16]: 2.02
- fAUC/MIC [17]: 6.27
- fAUC/MIC [18]: 4.81
- MIC (Klebsiella pneumoniae [19]): 0.5 µg/mL (≈ 0.854 µM)
- fAUC/MIC [20]: 5.91
- fAUC/MIC [21]: 5.37
- log10CFU/ml (Klebsiella pneumoniae [22]): -1.34
- fAUC/MIC [23]: 4.76
- fAUC/MIC [24]: 7.5
- log10CFU/ml (Escherichia coli [25]): -2
- fAUC/MIC [26]: 7.3
- Cmax [27]: 1700 ng/mL
- fAUC/MIC [28]: 2.01
- fAUC/MIC [29]: 7.15
